{"source": "paper PMC11684312", "about": "(Nature chemistry, 2024)", "key": {"WT LIMK1-NanoLuc": {"target": "WT LIMK1-NanoLuc (Homo sapiens, UniProt P53667)", "sequence (P53667 whole entry)": "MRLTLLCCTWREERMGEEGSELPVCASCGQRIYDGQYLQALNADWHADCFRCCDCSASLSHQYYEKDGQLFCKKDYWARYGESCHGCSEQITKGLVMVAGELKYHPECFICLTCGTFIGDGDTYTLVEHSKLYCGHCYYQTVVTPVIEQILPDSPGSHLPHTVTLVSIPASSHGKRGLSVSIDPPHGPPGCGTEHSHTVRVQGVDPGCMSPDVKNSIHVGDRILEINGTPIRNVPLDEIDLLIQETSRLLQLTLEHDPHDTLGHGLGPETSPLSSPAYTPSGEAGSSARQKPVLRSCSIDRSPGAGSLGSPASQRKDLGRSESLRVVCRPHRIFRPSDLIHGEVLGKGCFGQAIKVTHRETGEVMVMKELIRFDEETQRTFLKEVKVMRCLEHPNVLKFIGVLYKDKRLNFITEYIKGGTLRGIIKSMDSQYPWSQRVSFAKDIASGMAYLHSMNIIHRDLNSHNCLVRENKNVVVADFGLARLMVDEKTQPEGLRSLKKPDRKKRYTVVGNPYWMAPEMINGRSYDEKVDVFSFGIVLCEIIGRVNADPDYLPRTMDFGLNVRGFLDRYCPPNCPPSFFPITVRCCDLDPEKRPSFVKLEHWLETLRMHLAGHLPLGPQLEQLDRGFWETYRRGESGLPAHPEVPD", "test": "LIMK1 NanoBRET target engagement assay, WT", "format": "cell-based", "details": "HEK293T cells, 0.5 μM K-10 tracer, 3 h", "how_it_was_run": "(§1)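 HEK293T cells in Opti-MEM without phenol red with 1% FBS (2x10^5 cells/mL) were transfected with WT or C349A LIMK1-NanoLuc plasmid (1 μg/mL) plus carrier DNA (9 μg/mL) for 20 h at 37 °C/5% CO2. K-10 tracer and test compound (diluted from 1000x DMSO stocks) were added for 3 h at 37 °C. Donor 450 nm and acceptor 610 nm were read after substrate/inhibitor (2 min, RT). Untransfected background was subtracted, mBU calculated, then normalized to DMSO. Triplicate wells.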"}, "C349A LIMK1-NanoLuc": {"target": "C349A LIMK1-NanoLuc (Homo sapiens, UniProt P53667, C349A)", "sequence (P53667 whole entry C349A)": "as the sequence (P53667 whole entry) above, with C349A counted along it", "test": "LIMK1 NanoBRET target engagement assay, C349A", "format": "cell-based", "details": "HEK293T cells, C349A-LIMK1 mutant, 3 h", "how_it_was_run": "as §1"}}, "data": [{"smiles": "COc1ccc(N(C(=O)Nc2c(C)cccc2C)c2cc(Nc3ccc(N4CCN(C)CC4)cc3)ncn2)c(OC)c1", "note": "[HG-9-91-01]", "values": [{"measurement": "BRET signal (NanoBRET K-10 tracer)", "setting": "WT LIMK1-NanoLuc", "value": "decreased NanoBRET signals"}, {"measurement": "BRET signal (NanoBRET K-10 tracer)", "setting": "C349A LIMK1-NanoLuc", "value": "decreased NanoBRET signals"}]}]}
